Results on 21 compounds are retold here after ChEMBL document CHEMBL1130978, “Discovery of FR115092: a novel antinephritic agent” (1998).

As usually defined, the inhibition in vivo is the change of the read-out against control, counted positive when it falls. A high value points to a response far below the control.

The first assay concerns Mus musculus. As to the kind of experiment: Inhibition of proteinuria in the graft-versus-host disease mice following 100 mg/kg p.o. administration. Type of assay: functional. The note with it: route oral. In outline: (§1)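 Chronic GVHD induced in 6-week-old female ([…] x DBA/2)F1 mice by two injections of DBA/2 spleen cells (5 x 10^7 cells each), given 5 days apart. Oral dosing once daily for 8 weeks, starting 3 days after the second injection. Urinary albumin measured after the last dose by single radial immunodiffusion with rabbit anti-mouse serum albumin antiserum. Ten mice per group. Value reported as % inhibition of proteinuria.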
In turn, `Nc1ccc([S+]([O-])c2cnc(N)s2)cc1` (stereo not given) gave an inhibition in vivo at 100 mg/kg of 79%.

For `Nc1ccc(NS(=O)(=O)c2ccc(N)cc2)cc1`, the inhibition in vivo at 100 mg/kg amounted to 54%.

As for `CS(=O)(=O)Nc1ccc(C(=O)c2ccc(N)cc2)cc1`, the inhibition in vivo at 100 mg/kg is under 50%.

In turn, `Nc1ccc([S+]([O-])c2ccc(N)cc2)cc1` registered an inhibition in vivo at 100 mg/kg of 95%.

`Nc1ccc([S+]([O-])c2ncccn2)cc1` (stereo not given) registered an inhibition in vivo at 100 mg/kg of 99%.

Turning to `Cc1cc(C(=O)c2ccc(N)cc2)cc(C)c1N`, the inhibition in vivo at 100 mg/kg was 99%.

The compound `Cc1cc(C(=O)c2ccc(N)cc2)ccc1N` gave an inhibition in vivo at 100 mg/kg of 100%.

For `Nc1ccc(C(=O)c2cccc(N)c2)cc1`, the inhibition in vivo at 100 mg/kg is under 50%.

`Nc1ccc(NC(=O)c2ccc(N)cc2)cc1` displayed an inhibition in vivo at 100 mg/kg of under 50%.

For `Nc1ccc(C(=O)c2ccncc2)cc1`, 100 mg/kg produced 89% inhibition in vivo.

Consider `NC(=O)Nc1ccc(C(=O)c2ccc(N)cc2)cc1`, for which the inhibition in vivo at 100 mg/kg is under 50%.

Take `Nc1ccc(Oc2ccc(N)cc2)cc1`: the inhibition in vivo at 100 mg/kg stood at 93%.

Compound `Nc1ncc(Sc2ccccn2)s1` yielded an inhibition in vivo at 100 mg/kg of 90%.

The compound `Cn1ccnc1[S+]([O-])c1ccc(N)cc1` (stereo not given) yielded an inhibition in vivo at 100 mg/kg of under 50%.

As to `Nc1ccc(C(=O)c2ccc(N)cc2)cc1`, 100 mg/kg produced 95% inhibition in vivo.

In turn, `Nc1ncc([S+]([O-])c2ccccn2)s1` (stereo not given) returned an inhibition in vivo at 100 mg/kg of 98%.

Compound `Nc1ncc(S(=O)(=O)c2ccccn2)s1` showed an inhibition in vivo at 100 mg/kg of 92%.

The compound `Nc1ccc(Sc2ccc(N)cc2)cc1` [4,4'-THIODIANILINE] yielded an inhibition in vivo at 100 mg/kg of 70%.

In turn, `Nc1ccc(S(=O)(=O)c2ccc(N)cc2)cc1` [DAPSONE] came in with an inhibition in vivo at 100 mg/kg of 95%.

For the next assay, the system named is Mus musculus. Nature of the assay: Compound was tested for the inhibition of proteinuria in the graft-versus-host disease (GVHD) in mice at 100 mg/kg p.o.; 8/10 mice died. Type of assay: functional. The note with it: route oral.
For the compound `Nc1ncc([S+]([O-])c2ccncc2)s1` (stereo not given), testing at 100 mg/kg gave an inhibition in vivo of 100%.

The next assay has as its system Mus musculus. Nature of the assay: Compound was tested for the inhibition of proteinuria in the graft-versus-host disease (GVHD) in mice at 100 mg/kg p.o.; 9/10 mice died. It is filed as functional. The note with it: route oral.
As for `Nc1ccc([S+]([O-])c2ccncc2)cc1` (stereo not given), the inhibition in vivo at 100 mg/kg was under 50%.

The next assay concerns Mus musculus. As to the kind of experiment: Antinephritic activity on chronic graft-versus-host disease (GVHD) in mice at 32 mg/kg p.o. It is filed as functional. The note with it: route oral. The procedure, abridged: as §1
The compound `Nc1ncc(S(=O)(=O)c2ccccn2)s1` registered an inhibition in vivo at 32 mg/kg of 29%.

Compound `Nc1ccc(S(=O)(=O)c2ccc(N)cc2)cc1` [DAPSONE] gave an inhibition in vivo at 32 mg/kg of under 50%.

In a further assay the test system is Mus musculus. Nature of the assay: Antinephritic activity on chronic graft-versus-host disease (GVHD) in mice at 10 mg/kg p.o. It is filed as functional. The note with it: route oral. In outline: as §1
For the compound `Nc1ncc(S(=O)(=O)c2ccccn2)s1`, the inhibition in vivo at 10 mg/kg worked out at 63%.

For the compound `Nc1ccc(S(=O)(=O)c2ccc(N)cc2)cc1` [DAPSONE], the inhibition in vivo at 10 mg/kg is under 50%.
